Published values pooled from the literature.
Target: Phosphatidylinositol 4,5-bisphosphate 3-kinase catalytic subunit beta isoform (PIK3CB, Homo sapiens, UniProt P42338)

The remaining binding of c1cnn2ncc(-c3ccnc(N4CCC45COC5)n3)c2c1 is reported as 62% (binding; 1 µM).
With O=c1nc(-c2ccccn2)sc2ccccc12 the remaining binding was 100% (cell-free assay, competition with immobilised ligand; 1 µM).
With Nc1ncc2c(n1)-c1c([nH]c3ccc(C#CC4CC4)cc13)CCCC2 the remaining binding was 100% (binding, competition with immobilised ligand; 1 µM).
With O=C(c1ccc(Nc2nccc(-c3cc4ccccc4s3)n2)cc1)N1CCC(N2CCCC2)CC1 the remaining binding was 86% (binding, competition with immobilised ligand; 1 µM).
With COc1ccc2c(O[C@@H]3C[C@H]4C(=O)N[C@]5(C(=O)O)CC5/C=C\CCCCC[C@H](NC(=O)OC5CCCC5)C(=O)N4C3)cc(-c3csc(NC(=O)C(C)C)n3)nc2c1C (stereo partly drawn) the remaining binding was 62% (cell-free assay, competition with immobilised ligand; 1 µM).
CN(c1nccc(-c2cnn3ncccc23)n1)C1CC1 has a remaining binding of 100% (binding; 1 µM).
With O=C(c1ccc(Nc2ncc(Cl)c(-c3ccc(Cl)s3)n2)cc1)N1CCC(N2CCCC2)CC1 the remaining binding was 100% (binding, competition with immobilised ligand; 1 µM).
O=C(NCC1CCOCC1)c1n[nH]cc1NC(=O)c1c(F)cccc1F gave a remaining binding of 91% (binding, competition with immobilised ligand; 1 µM).
COc1ccnn2ncc(-c3ccnc(N(C)C)n3)c12 has a remaining binding of 75% (binding; 1 µM).
For Cc1cc(NC(=O)c2cccc(S(F)(F)(F)(F)F)c2)cc(-n2ccn3nc(-c4cccnc4)cc23)c1, the remaining binding was 100% (cell-free assay, competition with immobilised ligand; 1 µM).
For CCN1CCN(Cc2ccc(C(=O)Nc3ccc(C)c(Oc4ccc5c(c4)CC(=O)N5)c3)cc2C(F)(F)F)CC1, the remaining binding was 100% (binding, competition with immobilised ligand; 1 µM).
The remaining binding of CC1CCCN1c1nccc(-c2cnn3ncccc23)n1 (stereo not drawn) is reported as 100% (binding; 1 µM).
With O=C(NCc1ncc(C(F)(F)F)cc1Cl)c1ccc2c(c1)C1(CCS(=O)(=O)CC1)[C@H](C1CC1)N2S(=O)(=O)c1ccc(F)cc1 the remaining binding was 68% (cell-free assay, competition with immobilised ligand; 1 µM).
N[C@@H]1CCN(c2nccc(-c3cnn4ncccc34)n2)C1 gave a remaining binding of 100% (binding; 1 µM).
With COc1cnc(Nc2cccc(S(N)(=O)=O)c2)nc1N1CCN(c2ccccc2)CC1 the remaining binding was 86% (binding, competition with immobilised ligand; 1 µM).
Cc1cnc(Nc2ccc(C(=O)N3CCC(N4CCCC4)CC3)cc2)nc1-c1cc2ccccc2s1 has a remaining binding of 99% (binding, competition with immobilised ligand; 1 µM).
With COc1ncc2cc3ccccc3nc2c1C#N the remaining binding was 100% (cell-free assay, competition with immobilised ligand; 5 µM).
The remaining binding of CN(C)C(=O)Cn1cc(-c2nc(C3(c4ccc(-c5cnc(N)nc5)cc4)CC3)no2)cn1 is reported as 96% (cell-free assay, competition with immobilised ligand; 1 µM).
With CN(C)c1nccc(-c2cnn3ncccc23)n1 the remaining binding was 50% (binding; 1 µM).
The remaining binding of CCC(=N\O)/C(C)=C/c1ccc(F)cc1 is reported as 99% (cell-free assay, competition with immobilised ligand; 1 µM).
For FC(F)(F)Oc1cccc(-c2cnc3ccc(-c4ccncc4)nn23)c1, the remaining binding was 48% (cell-free assay, competition with immobilised ligand; 5 µM).
